Assay outcomes from PubChem BioAssay.
Hits are enriched below; roughly 3.1% of the tested compounds scored in any of these assays.
KCNQ1 pot: human KCNQ1 channel potentiation or activation. P51787. CHO-K1 KCNQ1, thallium flux FluxOR fluorescence; hits give high values. B-score at 10 µM. actives 0.35% (n = 310,000). AID 2648;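 active = fluorescence ratio B-score, a plate-corrected score, at least three library SD, with initial intensity B-score within 5 SD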
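Assay system: CHO-K1 cells stably expressing KCNQ1. Medium: assay buffer for compound exposure, DMSO matched across wells. Timing: 37 °C overnight plating, 90-min dark dye load, 20-min compound pretreatment. Signal: kinetic FluxOR fluorescence, 10 s baseline plus 110 s post-stimulus.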
hERG protect: compounds protecting human hERG from proarrhythmic drug block | activation (rescue from dofetilide block), less the hit threshold, % at 10 µM | AID 1511 | actives 0.51% (n = 310,000) | Q12809 | CHO-hERG, FluxOR thallium flux, dofetilide IC70 present;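 active = activation above the mean of controls blocked by dofetilide plus 5 SD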;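 note: thallium influx through hERG after potassium depolarization seen as dye fluorescence rise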
KCNQ1 inh: human KCNQ1 channel inhibition; B-score at 10 µM; AID 2642; CHO-K1 KCNQ1, FluxOR thallium flux fluorescence; hits give high values; P51787; actives 1.3% (n = 310,000);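 active = compounds whose thallium flux B-score, printed positive for inhibition, exceeds three library SD while starting fluorescence stays within three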;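 note: channel opened by potassium depolarization with thallium stimulus after 20 min compound exposure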
KCNK9 inh: inhibitors of human KCNK9 two-pore domain potassium channel; Q9NPC2; HEK293 KCNK9, FluxOR thallium flux fluorescence; hits give low values; B-score at 10 µM; actives 1.2% (n = 310,000); AID 488922;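 active = ratio B-score over 3 SD below the library mean, with starting fluorescence within 5 SD of its mean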;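 note: negative B-score means less thallium flux so channel inhibition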
KCNK3 inh: human KCNK3 channel inhibition, primary screen | actives 0.84% (n = 340,000) | AID 602410 | O14649 | CHO-KCNK3 thallium flux, FluxOR fluorescence; hits give low values | B-score at 10 µM;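 active = B-score under library mean minus 4 SD, starting fluorescence ratio at most library mean plus 5 SD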;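 note: more negative B-score means stronger inhibition of thallium flux through KCNK3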
Target sequence (O14649 whole entry, looked up): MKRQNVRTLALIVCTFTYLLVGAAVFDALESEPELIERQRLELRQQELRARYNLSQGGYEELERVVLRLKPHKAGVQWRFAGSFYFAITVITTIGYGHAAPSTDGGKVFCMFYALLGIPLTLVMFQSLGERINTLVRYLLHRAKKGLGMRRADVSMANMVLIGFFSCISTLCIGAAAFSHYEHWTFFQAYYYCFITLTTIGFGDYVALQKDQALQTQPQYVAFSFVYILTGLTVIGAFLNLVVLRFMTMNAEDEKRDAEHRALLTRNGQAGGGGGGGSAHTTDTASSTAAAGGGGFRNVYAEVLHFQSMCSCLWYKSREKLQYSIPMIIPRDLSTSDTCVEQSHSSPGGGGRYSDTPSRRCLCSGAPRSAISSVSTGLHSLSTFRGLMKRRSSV
KCNK9 inh conf: human KCNK9 inhibitor confirmation. shares compounds with KCNK9 inh. HEK293 KCNK9 cells, FluxOR thallium flux fluorescence. inhibition, % at 10 µM. actives 43% (n = 4,900);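 active = thallium signal inhibited by more than 5 SD of the compound-free buffer control wells, on both duplicate plates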;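 note: 0% = assay buffer control wells without compound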
Kir2-1 spec: selectivity of KCNK9 modulators against mouse Kir2.1. shares compounds with KCNK9 inh. Kir2.1 cells, FluxOR thallium flux fluorescence. inhibition, % at 10 µM. actives 4% (n = 4,900). AID 492993;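 active = thallium signal drop more than 5 SD beyond the mean of the no-compound control wells, seen in both duplicate plates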;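 note: signal is fluorescence rise after thallium addition divided by baseline fluorescence; plate controls were assay buffer only for no effect and full block by chlorpromazine control for full effect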
KCNK9 uninduced: second counter-screen for KCNK9 modulators: effect in non-induced cells; shares compounds with KCNK9 inh; non-induced KCNK9-HEK293, FluxOR thallium flux; inhibition, % at 10 µM; actives 40% (n = 4,900);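 active = thallium signal drop beyond 5 SD of the untreated control mean, on both duplicate plates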;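 note: plate controls were buffer only IC0 wells for no effect and SID17386958 at its maximal inhibitory level for full effect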
An asterisk follows results filed as active; i = inactive; nt = no result shown.

SMILES	KCNQ1 pot	hERG protect	KCNQ1 inh	KCNK9 inh	KCNK3 inh	KCNK9 inh conf	Kir2-1 spec	KCNK9 uninduced
O=C(c1cccs1)N1CCc2c([nH]c3ccccc23)C1c1ccccn1 (configuration not stated)	i	-10	i	-9*	i	i	i	i
Cc1cccc(C(=O)Nc2ccc(NC(=O)CN3CCOCC3)cc2)c1	i	-6	i	i	i	nt	nt	nt
CC(C)NC(=O)c1onc(CSc2ccc(Cl)cc2)c1C(=O)NC(C)C	i	-8	i	i	i	i	i	i
O=C1C(Cc2ccccc2)Nc2ncnc(N3CCCCC3)c2N1Cc1ccc(Cl)cc1 (configuration not stated)	i	-8	i	-17*	i	76%*	i	34%*
c1ccc(NCc2nc3ccccc3n2CCOc2ccccc2)cc1	i	-5	i	i	i	nt	nt	nt
CCOC(=O)C1=C(C)OC(N)=C(C#N)C1c1ccccc1 (configuration not stated)	i	-18	i	i	i	nt	nt	nt
O=C(Nc1ncccc1O)c1ccc(S(=O)(=O)Nc2ccccc2)cc1	i	-11	i	i	i	nt	nt	nt
CCCCOc1ccc(C(=O)NNC(=O)C2C3C=CC(C3)C2C(=O)O)cc1 (configuration not stated)	i	-11	i	i	i	nt	nt	nt
Cc1cccc(-n2ncc3c2CCCC3NC(=O)CCN2Cc3ccccc3C2=O)c1C (configuration not stated)	i	-8	i	i	i	nt	nt	nt
Cc1nn2c(NCc3ccccn3)cc(C(C)(C)C)nc2c1-c1ccccc1	i	-10	i	i	i	i	i	i
Cc1cc(C)c(C(=O)COC(=O)C2CCN(c3ccc(C(F)(F)F)cn3)CC2)cc1C	i	-13	7*	i	i	i	i	i
N#Cc1cc2c(nc1SCc1cccc(Cl)c1)CCCCC2	i	-8	i	-8.3*	i	27%*	i	35%*
CN(C/C=C/C#CC(C)(C)C)Cc1cccc2ccccc12	i	-9	i	i	i	i	i	i
O=C(Nc1cccc(NC(=O)c2ccc(F)cc2)c1)c1ccc(F)cc1	i	-4	i	i	i	nt	nt	nt
COC(=O)c1cc2ccsc2n1Cc1nc(-c2ccc(OC)cc2)oc1C	i	-6	i	-8.4*	i	40%*	i	52%*
COc1ccc(C(=O)C2CCCN(C/C=C/c3ccccc3OC)C2)c(OC)c1 (configuration not stated)	i	-20	i	i	i	i	i	i
O=C1NN(c2ccccc2)C(=O)/C1=C/c1ccc(-c2ccc(C(=O)O)cc2)o1	i	-2	i	i	i	nt	nt	nt
COc1ccc2c(c1)C(=NNc1ccc(C(=O)O)cc1)c1cc(OC)ccc1-2	i	-8	i	i	i	i	i	i
CCCc1nc2ccccc2c(=O)n1/N=C/c1ccccc1O	i	-16	6*	-8.4*	i	60%*	i	30%*
CCCn1cnc2scc(-c3ccc(C)c(C)c3)c2c1=O	i	-8	i	i	i	i	i	i
Clc1cccc(C2CCN(Cc3nc(CC4CC4)no3)C2)c1 (configuration not stated)	i	-9	i	i	i	i	i	i
CC(Oc1ccc(Cl)cc1Cl)C(=O)Nc1ccc(S(=O)(=O)Nc2cnc3ccccc3n2)cc1 (configuration not stated)	i	-7	i	i	nt	i	i	i
Cc1ccccc1NS(=O)(=O)c1ccc(C(=O)NCC(C)(C)N2CCOCC2)cc1	i	-16	i	i	i	nt	nt	nt
Cc1cccc(-c2noc(CN(C(=O)CCc3ccccc3)C(C)C)n2)c1	i	-6	i	i	i	i	i	26%*
O=C1C(c2ccccc2)C(c2ccccc2)NC(c2ccccc2)C1c1ccccc1 (configuration not stated)	i	1	i	i	i	nt	nt	nt
SMILES	KCNQ1 pot	hERG protect	KCNQ1 inh	KCNK9 inh	KCNK3 inh	KCNK9 inh conf	Kir2-1 spec	KCNK9 uninduced
O=C(CC1C=Cc2ccccc2N1C(=O)c1ccccc1)c1ccccc1 (configuration not stated)	i	-7	i	-13*	i	30%*	i	i
CN(CC(=O)Nc1ccc(Cl)cc1)C1=NS(=O)(=O)c2ccccc21	nt	nt	nt	nt	i	nt	nt	nt
CC(C)(C)C(=O)CSc1ccc(S(=O)(=O)N2CCN(Cc3ccccc3)CC2)cn1	nt	nt	nt	nt	i	nt	nt	nt
Nc1c(-c2ccccc2)c(CSc2nc3ccccc3[nH]2)nn1-c1ccc(Cl)cc1	i	-8	i	-9.3*	i	60%*	i	28%*
O=C(CSc1nc2nc(-c3cccs3)cc(C(F)(F)F)c2c(=O)[nH]1)Nc1c(F)c(F)c(F)c(F)c1F	i	-13	10*	i	i	i	i	i
COc1ccc(OC)c(NC(=O)C2CCC(CNc3c(N4CCOCC4)c(=O)c3=O)CC2)c1 (configuration not stated)	i	-8	i	i	i	nt	nt	nt
CCN(N=Nc1cccc([N+](=O)[O-])c1)c1cccc([N+](=O)[O-])c1	i	-11	i	-11*	i	59%*	i	40%*
CC(C(=O)NC1CCCC1)N(C(=O)c1ccc(-c2ccccc2)[nH]1)c1ccccc1F (configuration not stated)	i	-19	6*	i	i	i	i	i
CC(C)=CCc1c(-c2ccc(O)cc2O)oc2c3c(cc(O)c2c1=O)OC(C)(C)C=C3	i	-9	i	i	nt	i	i	i
Clc1ccc(-c2nnc(CCc3ccccc3)o2)c(Cl)c1	i	-3	i	i	i	i	i	i
COc1ccc(OC)c(NC(=O)c2ccc(-c3cccs3)cc2)c1	i	-5	i	-13*	i	66%*	i	35%*
Clc1ccc(CO/N=C/c2c(-c3ccccc3)nc3n2CCS3)c(Cl)c1	i	-15	i	-9.7*	i	i	i	28%*
CC(C)(CO)CNC(=O)CCc1nnc(-c2ccc(-c3ccccc3)cc2)o1	i	-7	i	i	i	nt	nt	nt
CC(NC(=O)[C@H](C)N1C(=O)N2CCc3c([nH]c4ccccc34)[C@@]2(C)C1=O)c1ccccc1 (some centres not stated)	i	-12	i	i	i	nt	nt	nt
C(=N\N(Cc1ccccc1)c1ccccc1)/c1cccnc1	i	-11	i	-12*	i	54%*	i	26%*
